These results are taken from ChEMBL document CHEMBL2390931, “Synthesis and antifungal activity of some s-mercaptotriazolobenzothiazolyl amino acid derivatives” (2013).

In brackets after ≈: the same amount, converted by molar mass. Activity calls are given as the source filed them. The calls are words filed in the database; no cut-off is given here.

Holding throughout (type): functional
The test system of assay [1] is Candida albicans. Nature of the assay: Antifungal activity against Candida albicans up to 24 hrs. The method, boiled down:
(§1)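 MFC in tubes of standardized spore suspension (10⁴ CFU/mL) of clinical isolates, each dosed with compound at increasing concentrations starting from the MIC. Controls: solvent at its highest level, and fluconazole. CFU counted and viability checked at intervals over 0–24 h. MFC is the lowest concentration killing about 99% of viable CFU.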

Assay [2] relates to Candida albicans. Nature of the assay: Antifungal activity against Candida albicans by agar diffusion technique. The method, boiled down: (§2)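 Clinical isolates (A. flavus mold; C. albicans yeast), spore suspension standardized at 10⁴ CFU/mL. DMSO stocks diluted to a concentration series. Approximate MIC by agar diffusion (well technique), taken as the concentration giving minimal inhibition around the well.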

In assay [3] the test system is Aspergillus flavus. Nature of the assay: Antifungal activity against Aspergillus flavus up to 24 hrs. The method, boiled down:
as §1

Assay [4] deals with Aspergillus flavus. Nature of the assay: Antifungal activity against Aspergillus flavus by agar diffusion technique. The method, boiled down: as §2
The test system of assay [5] is Candida albicans. Nature of the assay: Antifungal activity against Candida albicans at 500 ppm. The note with it: for zone of inhibition at 500 ppm: read-out: DIZ. The method, boiled down: (§3)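 Agar well diffusion against clinical isolates (A. flavus mold; C. albicans yeast); standardized spore suspension 10⁴ CFU/mL. Compounds dissolved in DMSO as a parent stock, diluted to test levels (100, 300, 500, 1000 ppm).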

The subject of assay [6] is Candida albicans. Nature of the assay: Antifungal activity against Candida albicans at 1000 ppm. As to conditions: read-out: DIZ. The gist of the method: as §3
Assay [7] concerns Candida albicans. Nature of the assay: Antifungal activity against Candida albicans at 300 ppm. The note with it: for zone of inhibition at 300 ppm: read-out: DIZ. The method, boiled down:
as §3

Assay [8] has as its system Candida albicans. Nature of the assay: Antifungal activity against Candida albicans at 100 ppm. The note with it: for zone of inhibition at 100 ppm: read-out: DIZ. The gist of the method:
as §3

The subject of assay [9] is Aspergillus flavus. Nature of the assay: Antifungal activity against Aspergillus flavus at 500 ppm. The gist of the method: as §3
The test system of assay [10] is Aspergillus flavus. Briefly: Antifungal activity against Aspergillus flavus at 1000 ppm. The note with it: for zone of inhibition at 1000 ppm: read-out: DIZ. The method, boiled down: as §3
Assay [11] relates to Aspergillus flavus. Nature of the assay: Antifungal activity against Aspergillus flavus at 100 ppm. The method, boiled down: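 Clinical isolate of A. flavus (mold) tested by agar diffusion, well technique, using a standardized spore suspension of 10⁴ CFU/mL. Compounds were dissolved in dimethylsulphoxide and diluted from a parent stock.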
In assay [12] the test system is Aspergillus flavus. Briefly: Antifungal activity against Aspergillus flavus at 300 ppm. The method, boiled down:
as §3

By MFC is commonly meant the lowest tested concentration that kills the fungus rather than only halting it. Broadly, the MIC is the least concentration at which growth counts as inhibited.

Turning to `COC(=O)[C@H](CCSC)NC(=O)CSc1nnc2sc3ccccc3n12`, the MFC result with Candida albicans [1] and with Aspergillus flavus [3] was “inactive” in each case. Also, inhibition of growth against Candida albicans [2] (MIC) required 1000 µg/mL (≈ 2440 µM). The MIC result in the assay on Aspergillus flavus [4] is “inactive”. The “diameter of the inhibition zone (DIZ)” value in the assay on Candida albicans [5], with Candida albicans [7], with Candida albicans [8], in the assay with Aspergillus flavus [9], in the assay on Aspergillus flavus [10] and with Aspergillus flavus [11] was “inactive” throughout. Besides, the “diameter of the inhibition zone (DIZ)” value in the assay on Aspergillus flavus [12] was “inactive”. In addition, the zone of inhibition at 1000 ppm in the assay on Candida albicans [6] was < 10 mm.
With `COC(=O)[C@H](CCSC)NC(=O)CCn1nc2sc3ccccc3n2c1=S`, the MFC entry with Candida albicans [1] and with Aspergillus flavus [3] was “inactive” in each case. In addition, the MIC with Candida albicans [2] stood at 500 µg/mL (≈ 1180 µM); with Aspergillus flavus [4] it was 1000 µg/mL (≈ 2360 µM). The zone of inhibition at 500 ppm in the assay on Candida albicans [5] was < 10 mm. Further, the zone of inhibition at 1000 ppm with Candida albicans [6] was 10 mm; with Aspergillus flavus [10], < 10 mm. For the same molecule, the “diameter of the inhibition zone (DIZ)” value with Candida albicans [7], in the assay on Candida albicans [8], with Aspergillus flavus [9], in the assay on Aspergillus flavus [11] and in the assay on Aspergillus flavus [12] was “inactive” each time.
Take `COC(=O)[C@H](Cc1ccc(O)cc1)NC(=O)CSc1nnc2sc3ccccc3n12`: the MFC entry with Candida albicans [1] and with Aspergillus flavus [3] was “inactive” in each case. Further, the minimal inhibitory concentration (MIC) with Candida albicans [2] was determined as 100 µg/mL (≈ 226 µM); in the assay with Aspergillus flavus [4], 1000 µg/mL (≈ 2260 µM). In addition, in the assay with Candida albicans [5], the zone of inhibition at 500 ppm was > 16 mm. Further, the zone of inhibition at 1000 ppm in the assay with Candida albicans [6] is > 16 mm; in the assay with Aspergillus flavus [10], < 10 mm. In addition, the zone of inhibition at 300 ppm in the assay on Candida albicans [7] is < 10 mm. In addition, in the assay on Candida albicans [8], the zone of inhibition at 100 ppm is < 10 mm. Besides, the “diameter of the inhibition zone (DIZ)” value in the assay on Aspergillus flavus [9], in the assay on Aspergillus flavus [11] and in the assay on Aspergillus flavus [12] was “inactive” throughout.
Turning to `O=C(O)CSc1nnc2sc3ccccc3n12`, in the assay with Candida albicans [1], the MFC entry is “inactive”. Also, the MIC was 300 µg/mL (≈ 1130 µM) against Candida albicans [2] and 1000 µg/mL (≈ 3770 µM) against Aspergillus flavus [4]. The molecule further returned an MFC against Aspergillus flavus [3] of 500 µg/mL (≈ 1880 µM). Besides, the zone of inhibition at 500 ppm in the assay with Candida albicans [5] was < 10 mm. Besides, the figures for the zone of inhibition at 1000 ppm with Candida albicans [6] and in the assay with Aspergillus flavus [10] were 10 mm and < 10 mm, respectively. Besides, the zone of inhibition at 300 ppm in the assay on Candida albicans [7] was < 10 mm. For the same molecule, the “diameter of the inhibition zone (DIZ)” value with Candida albicans [8], in the assay with Aspergillus flavus [9], in the assay on Aspergillus flavus [11] and in the assay on Aspergillus flavus [12] was “inactive” throughout.
As for `COC(=O)CNC(=O)CSc1nnc2sc3ccccc3n12`, the MFC result with Candida albicans [1] and in the assay with Aspergillus flavus [3] was “inactive” in each case. Also, the MIC against Candida albicans [2] amounted to 500 µg/mL (≈ 1490 µM); in the assay with Aspergillus flavus [4], 1000 µg/mL (≈ 2970 µM). In the assay with Candida albicans [5], the zone of inhibition at 500 ppm was < 10 mm. The zone of inhibition at 1000 ppm is 10 mm in the assay on Candida albicans [6] and < 10 mm with Aspergillus flavus [10]. Moreover, the “diameter of the inhibition zone (DIZ)” value in the assay on Candida albicans [7], with Candida albicans [8], in the assay with Aspergillus flavus [9], in the assay with Aspergillus flavus [11] and in the assay with Aspergillus flavus [12] was “inactive” throughout.
Regarding `OC(Cn1cncn1)(Cn1cncn1)c1ccc(F)cc1F` [FLUCONAZOLE], the MFC against Candida albicans [1] was found to be 300 µg/mL (≈ 980 µM); with Aspergillus flavus [3], 300 µg/mL (≈ 980 µM); in the assay with Aspergillus flavus [4], 100 µg/mL (≈ 327 µM). In addition, the MIC in the assay with Candida albicans [2] was 100 µg/mL (≈ 327 µM). In addition, the zone of inhibition at 500 ppm in the assay on Candida albicans [5] and with Aspergillus flavus [9] (read-out: DIZ) was > 16 mm in each case. Moreover, the zone of inhibition at 1000 ppm in the assay on Candida albicans [6] and with Aspergillus flavus [10] was > 16 mm each time. Besides, the zone of inhibition at 300 ppm in the assay on Candida albicans [7] and with Aspergillus flavus [12] (read-out: DIZ) was 10 mm in each case. Further, the zone of inhibition at 100 ppm in the assay on Candida albicans [8] and in the assay on Aspergillus flavus [11] (read-out: DIZ) was < 10 mm each time.
On to `O=C(CCSc1nnc2sc3ccccc3n12)N(C(=O)NC1CCCCC1)C1CCCCC1`, for which the MFC entry in the assay on Candida albicans [1] and in the assay on Aspergillus flavus [3] was “inactive” throughout. Moreover, the MIC in the assay with Candida albicans [2] was 300 µg/mL (≈ 618 µM); with Aspergillus flavus [4], 1000 µg/mL (≈ 2060 µM). Further, in the assay on Candida albicans [5], the zone of inhibition at 500 ppm came out at 10 mm. The results for the zone of inhibition at 1000 ppm in the assay on Candida albicans [6] and with Aspergillus flavus [10] were > 16 mm and < 10 mm, respectively. Moreover, the zone of inhibition at 300 ppm in the assay with Candida albicans [7] is < 10 mm. In addition, the “diameter of the inhibition zone (DIZ)” value with Candida albicans [8], in the assay on Aspergillus flavus [9], in the assay on Aspergillus flavus [11] and in the assay with Aspergillus flavus [12] was “inactive” in each case.
